Columns and labels:
[1] = Effective concentration to inhibit 50% of human immunodeficiency virus replication in a cell culture model; assay type: functional
Human gammaherpesvirus 4 = assay: Effective concentration to inhibit 50% of epstein Barr virus replication in a cell culture model; assay type: functional, organism-based
Human alphaherpesvirus 1 = assay: Effective concentration to inhibit 50% of herpes simplex virus type 1 replication in a cell culture model; assay type: functional, organism-based
[2] = Effective concentration to inhibit 50% of cytomegalovirus (CMV) replication in a cell culture model; assay type: functional
MT2 = assay: Cytotoxicity against MT-2 cell lines of human; assay type: functional; conditions: read-out: ID50 (the source's name)
Human alphaherpesvirus 2 = assay: Effective concentration to inhibit 50% of herpes simplex virus type 2 replication in a cell culture model; assay type: functional, organism-based
CCRF-CEM = assay: Cytotoxicity against CEM cell lines of human; assay type: functional; conditions: read-out: ID50 (the source's name)
Hepatitis B virus = assay: Effective concentration to inhibit 50% of hepatitis B virus replication in a cell culture model; assay type: functional, organism-based
Hepatitis C virus = assay: Effective concentration to inhibit 50% of hepatitis C virus replication in a cell culture model; assay type: functional, organism-based, Hepacivirus hominis
In short: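 HCV replicon Huh-Luc/neo cells grown to confluence, then treated with varying drug concentrations in DMEM with 10% dFBS for 3 days. Medium was removed and cells lysed in passive lysis buffer, shaken 15 min at room temperature. Lysate was mixed with luciferase substrate and luminescence read immediately as the measure of replicon activity.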

SMILES	EC50 [1]	EC50 (Human gammaherpesvirus 4)	EC50 (Human alphaherpesvirus 1)	EC50 [2]	IC50 (MT2)	EC50 (Human alphaherpesvirus 2)	IC50 (CCRF-CEM)	EC50 (Hepatitis B virus)	EC50 (Hepatitis C virus)
O=C(O)c1cc2c(Br)cc3c(c2c(-c2ccc4c(c2)OCO4)c1CO)OCO3	> 50 µM	> 20 µM	> 50 µM	> 20 µM	50 µM	> 50 µM	46.5 µM	> 18 µM	
CN1Cc2cc3ccc4c(c3c(-c3ccc5c(c3)OCO5)c2C1=O)OCO4	> 26 µM	> 20 µM	14 µM		26 µM	14 µM	27 µM	0.08 µM	3 µM
O=C1OC(O)c2c1c(-c1ccc3c(c1)OCO3)c1c3c(ccc1c2O)OCO3 (centres undefined)	> 15 µM	> 10 µM	> 23 µM		15 µM	> 28 µM	39 µM	> 20 µM	> 10 µM
O=c1[nH][nH]c(=O)c2c(-c3ccc4c(c3)OCO4)c3c4c(cc(Cl)c3cc12)OCO4	> 54 µM	> 20 µM	> 7 µM		54 µM	> 40 µM	38 µM	> 20 µM	10 µM
O=c1[nH][nH]c(=O)c2c(-c3ccc4c(c3)OCO4)c3c4c(cc(I)c3cc12)OCO4	> 2 µM	> 20 µM	> 40 µM		35 µM	> 40 µM	40 µM	> 10 µM	10 µM
CC(=O)NN1C(=O)c2cc3ccc4c(c3c(-c3ccc5c(c3)OCO5)c2C1=O)OCO4	> 100 µM	> 20 µM	> 40 µM		> 100 µM	> 40 µM	93 µM	1 µM	> 10 µM
COC(=O)c1c(C(=O)O)cc2ccc3c(c2c1-c1ccc2c(c1)OCO2)OCO3	> 90 µM	> 20 µM	> 50 µM		90 µM	> 50 µM	74 µM	> 20 µM	> 10 µM
O=C(O)c1cc2ccc3c(c2c(-c2ccc4c(c2)OCO4)c1C(=O)O)OCO3	> 100 µM	> 20 µM	> 50 µM		> 100 µM	> 50 µM	> 100 µM	> 10 µM	> 10 µM
O=C1NCc2c1cc1c(Br)cc3c(c1c2-c1ccc2c(c1)OCO2)OCO3	> 54 µM	> 20 µM	6.5 µM		54 µM	> 20 µM	38 µM	> 10 µM	10 µM
O=C1c2cc3ccc4c(c3c(-c3ccc5c(c3)OCO5)c2C(=O)N1O)OCO4	> 16 µM	> 5 µM	> 30 µM		16 µM	> 30 µM	17 µM	> 10 µM	> 10 µM
CN1Cc2c(cc3ccc4c(c3c2-c2ccc3c(c2)OCO3)OCO4)C1=O	> 8 µM	> 20 µM	0.67 µM		8 µM	1 µM	6 µM	> 20 µM	> 3 µM
COC1=NC(=O)c2c1cc1ccc3c(c1c2-c1ccc2c(c1)OCO2)OCO3	> 100 µM	> 20 µM	> 50 µM		> 100 µM	> 50 µM	> 100 µM	> 5 µM	> 10 µM
O=C1c2cc3ccc4c(c3c(-c3ccc5c(c3)OCO5)c2CN1CCCOCc1ccccc1)OCO4	> 28 µM	> 20 µM	13 µM		28 µM	> 20 µM	67 µM	> 20 µM	10 µM
Cc1c(C(=O)OCCCO)cc2ccc3c(c2c1-c1ccc2c(c1)OCO2)OCO3	> 10 µM	> 15 µM	> 25 µM		10 µM	> 25 µM	46 µM	> 10 µM	> 10 µM
O=C1c2cc3ccc4c(c3c(-c3ccc5c(c3)OCO5)c2CN1CCCO)OCO4	> 8 µM	> 20 µM	5 µM		8 µM	7 µM	6 µM	> 0.9 µM	> 10 µM
O=C1NCc2c1cc1ccc3c(c1c2-c1ccc2c(c1)OCO2)OCO3	> 4 µM	11 µM	0.29 µM		4 µM	0.16 µM	4.5 µM	0.08 µM	1 µM
O=C(O)c1cc2ccc3c(c2c(-c2ccc4c(c2)OCO4)c1COCc1ccccc1)OCO3	> 48 µM	> 20 µM	> 25 µM		48 µM	> 25 µM	> 50 µM	> 10 µM	> 10 µM
O=C(O)c1cc2c(I)cc3c(c2c(-c2ccc4c(c2)OCO4)c1CO)OCO3	> 80 µM	> 20 µM	> 50 µM	> 20 µM	80 µM	> 50 µM	> 100 µM		10 µM
